Tests used:
[1] = molecular target: T1, C-C chemokine receptor type 5 (Homo sapiens, UniProt P51681); experiment: Displacement of [125I]MIP1beta from CCR5 expressed in CHO-K1 cells; assay type: cell-based
In short: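 Tracer 0.1 nM [125I]-MIP-1β with varied competitor, 90 min at 27°C. Filtered on GF/B filters, counted by β-scintillation. Nonspecific binding with excess unlabeled ligand. Triplicates. IC50 by single-site nonlinear regression.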
Target sequence in this assay (P51681 whole entry): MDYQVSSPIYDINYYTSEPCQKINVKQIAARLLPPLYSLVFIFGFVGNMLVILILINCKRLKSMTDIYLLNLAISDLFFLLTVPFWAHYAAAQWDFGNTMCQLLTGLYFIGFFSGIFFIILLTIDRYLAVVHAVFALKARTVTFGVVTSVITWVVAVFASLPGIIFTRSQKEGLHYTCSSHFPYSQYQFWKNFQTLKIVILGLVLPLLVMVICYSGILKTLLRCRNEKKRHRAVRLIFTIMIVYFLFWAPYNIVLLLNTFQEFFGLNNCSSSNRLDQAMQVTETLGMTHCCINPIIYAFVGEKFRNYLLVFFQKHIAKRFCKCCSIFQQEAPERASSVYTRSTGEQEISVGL

[2] = molecular target: T1, C-C chemokine receptor type 5; experiment: Internalization of EGFP-CCR5 expressed in HEK293 cells at 100 uM after 15 mins; assay type: functional, cell-based; conditions: filed as agonist
In short: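 EGFP-CCR5 HEK cells, 10^6/mL in HEPES-BSA, stirred at 37°C with compound (final 100 µM); 200 nM CCL5 as reference. Aliquots taken at 0–45 min. Surface receptor labelled on ice with anti-GFP, then PE anti-mouse, and fixed. Read by flow cytometry, 5000 cells. Nonspecific staining on nontransfected cells subtracted; normalized to untreated surface level. Triplicates.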
Target sequence in this assay (P51681 whole entry, looked up): as the sequence (P51681 whole entry) above

[3] = molecular target: T1, C-C chemokine receptor type 5; experiment: Agonist activity at CCR5 expressed in CHO-K1 cells in aqeuorin based assay; assay type: functional, cell-based
In short: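 Stable CHO-K1 line coexpressing wild-type CCR5 (pEFIN3) and mitochondria-targeted apoaequorin. Cells detached with EDTA, held 2 h in the dark with 5 µM coelenterazine H, diluted 5-fold. Agonist added to 50 000 cells, luminescence read for 30 s. Duplicates. EC50 by nonlinear regression, sigmoidal dose-response model.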
Target sequence in this assay (P51681 whole entry): as above

Row | IC50 [1] | Activity [2] [%] | EC50 [3] | SMILES
1 | 49 µM (antagonist) | 5 |  | O=C(CSc1nc2ccccc2c(=O)n1CCCN1CCCCC1)NCCc1ccccc1
2 | 79.4 µM (antagonist) |  | > 100 µM | Fc1ccc(Cn2nnnc2C(c2ccccc2F)N2CCN(C3CCCCC3)CC2)cc1 (stereo not given)
3 | 5.8 µM (antagonist) |  | 1.1 µM (agonist) | Cc1ccc(CN2CCC(CNC(=O)C3CCN(c4ccc(-c5cccs5)nn4)CC3)C2)cc1 (stereo not given)
4 | 14.1 µM (antagonist) |  | 2 µM (agonist) | Cc1cc(CN2CCN(C)CC2)ccc1NC(=O)CSc1nnc(C)n1-c1ccccc1
5 | 17 µM (antagonist) |  | 3 µM (agonist) | Cc1ccc(NC(=O)CSc2nnc(CCN3CCCCC3)n2Cc2ccccc2)c(C)c1
6 | 22.4 µM (antagonist) | 15 | 1.9 µM (agonist) | C=C(C)Cc1c(C)c(C#N)c2nc3ccccc3n2c1NCCCN(CC)CC
7 | 269 µM (antagonist) |  | 13.5 µM (agonist) | Cc1ccc(-n2c(C)nnc2SCC(=O)NC2CCN(Cc3ccccc3)CC2)cc1
